# Reference: ChEMBL document CHEMBL4177662, “Phosphamide-containing diphenylpyrimidine analogues (PA-DPPYs) as potent focal adhesion kinase (FAK) inhibitors with enhanced activity against pancreatic cancer cell lines” (Bioorg Med Chem, 2017)
# Experiments:
# [1] = target: Epidermal growth factor receptor (Homo sapiens) (UniProt P00533); test: Inhibition of recombinant GST-tagged human EGFR cytoplasmic domain (668 to 1210 residues) expressed in baculovirus expression system at 100 nM relative to control
# Summary of the method: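 Part of a small kinase-panel profile run by an outsourced biochemical profiling service. The test compound was given at a single concentration of 100 nM, and activity was reported as percent inhibition rate.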
# [2] = system: ASPC1; test: Induction of apoptosis in human Aspc-1 cells assessed as viable cells at 10 uM after 72 hrs by Annexin V-FITC/propidium iodide staining-based flow cytometry (reference value: 100%); format: functional; conditions: ASPC1, 72 h, read-out: Activity
# Summary of the method: (§1)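 AsPC-1 cells (3 to 5×10^5 per well) were treated with DMSO solvent control or compound for 72 h in medium with 5% FBS. Cells were then stained with Annexin V-FITC and propidium iodide and analysed by flow cytometry. One representative experiment shown.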
# [3] = system: PANC-1 (human); test: Antiproliferative activity against human PANC-1 cells assessed as cell viability at 8 uM after 24 hrs by MTT assay (reference value: 100%); conditions: PANC-1, 24 h
# [4] = system: PANC-1 (human); test: Antiproliferative activity against human PANC-1 cells assessed as cell viability at 4 uM after 72 hrs by MTT assay (reference value: 97%); conditions: PANC-1, 72 h
# [5] = system: ASPC1; test: Induction of apoptosis in human Aspc-1 cells assessed as necrotic cells at 10 uM after 72 hrs by Annexin V-FITC/propidium iodide staining-based flow cytometry (reference value: 0%); format: functional; summary of the method: as §1
# [6] = system: ASPC1; test: Antiproliferative activity against human Aspc-1 cells assessed as cell viability at 4 uM after 24 hrs by MTT assay (reference value: 100%); format: functional; conditions: ASPC1, 24 h, read-out: Activity
# [7] = system: ASPC1; test: Cell cycle arrest in human Aspc-1 cells assessed as accumulation at G2/M phase at 2.5 uM after 72 hrs by propidium iodide staining-based flow cytometry (reference value: 0.89%); format: functional
# [8] = system: ASPC1; test: Induction of apoptosis in human Aspc-1 cells assessed as early apoptotic cells at 10 uM after 72 hrs by Annexin V-FITC/propidium iodide staining-based flow cytometry (reference value: 0%); format: functional; summary of the method: as §1
# [9] = system: ASPC1; test: Induction of apoptosis in human Aspc-1 cells assessed as necrotic cells at 5 uM after 72 hrs by Annexin V-FITC/propidium iodide staining-based flow cytometry (reference value: 0%); format: functional; summary of the method: as §1
# [10] = system: PANC-1 (human); test: Antiproliferative activity against human PANC-1 cells assessed as cell viability at 8 uM after 48 hrs by MTT assay (reference value: 98.8%); conditions: PANC-1, 48 h
# [11] = system: ASPC1; test: Antiproliferative activity against human Aspc-1 cells assessed as cell viability at 0.5 uM after 24 hrs by MTT assay (reference value: 100%); format: functional; conditions: ASPC1, 24 h, read-out: Activity
# [12] = system: ASPC1; test: Induction of apoptosis in human Aspc-1 cells assessed as viable cells at 5 uM after 72 hrs by Annexin V-FITC/propidium iodide staining-based flow cytometry (reference value: 100%); format: functional; conditions: ASPC1, 72 h, read-out: Activity; summary of the method: as §1
# [13] = system: ASPC1; test: Cell cycle arrest in human Aspc-1 cells assessed as accumulation at G2/M phase at 5 uM after 72 hrs by propidium iodide staining-based flow cytometry (reference value: 0.89%); format: functional
# [14] = system: ASPC1; test: Induction of apoptosis in human Aspc-1 cells assessed as early apoptotic cells at 5 uM after 72 hrs by Annexin V-FITC/propidium iodide staining-based flow cytometry (reference value: 0%); format: functional; summary of the method: as §1
# [15] = system: PANC-1 (human); test: Antiproliferative activity against human PANC-1 cells assessed as cell viability at 8 uM after 72 hrs by MTT assay (reference value: 97%); conditions: PANC-1, 72 h
# [16] = system: ASPC1; test: Antiproliferative activity against human Aspc-1 cells assessed as cell viability at 0.5 uM after 72 hrs by MTT assay (reference value: 97%); format: functional; conditions: ASPC1, 72 h, read-out: Activity
# [17] = system: ASPC1; test: Cell cycle arrest in human Aspc-1 cells assessed as accumulation at G0/G1 phase at 1 uM after 72 hrs by propidium iodide staining-based flow cytometry (reference value: 39.41%); format: functional
# [18] = target: Focal adhesion kinase 1 (Homo sapiens, UniProt Q05397); test: Inhibition of recombinant human N-terminal His-tagged FAK cytoplasmic domain (393 to 698 residues) expressed in baculovirus infected sf9 cells assessed as reduction in autophosphorylation after 60 mins by ADP-Glo kinase assay
# Summary of the method: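 ADP-Glo luminescence assay. The kinase reaction ran in 1× kinase buffer with compound at 1 to 200 nM, for 60 min at room temperature. ADP-Glo reagent was then added to stop the reaction and deplete leftover ATP (40 min, room temperature). Detection reagent converted ADP to ATP for luciferase read-out (30 min). IC50 from curve fitting, mean ± SE of three independent experiments.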
# [19] = system: ASPC1; test: Cell cycle arrest in human Aspc-1 cells assessed as accumulation at S phase at 5 uM after 72 hrs by propidium iodide staining-based flow cytometry (reference value: 59.70%); format: functional
# [20] = system: BXPC-3; test: Antiproliferative activity against human BxPC3 cells assessed as cell viability at 4 uM after 24 hrs by MTT assay (reference value: 100%); format: functional; conditions: BXPC-3, 24 h, read-out: Activity
# [21] = system: ASPC1; test: Induction of apoptosis in human Aspc-1 cells assessed as late apoptotic cells at 2.5 uM after 72 hrs by Annexin V-FITC/propidium iodide staining-based flow cytometry (reference value: 0%); format: functional; summary of the method: as §1
# Sequence of Epidermal growth factor receptor (Homo sapiens) (P00533 whole entry, the tested form may be a part): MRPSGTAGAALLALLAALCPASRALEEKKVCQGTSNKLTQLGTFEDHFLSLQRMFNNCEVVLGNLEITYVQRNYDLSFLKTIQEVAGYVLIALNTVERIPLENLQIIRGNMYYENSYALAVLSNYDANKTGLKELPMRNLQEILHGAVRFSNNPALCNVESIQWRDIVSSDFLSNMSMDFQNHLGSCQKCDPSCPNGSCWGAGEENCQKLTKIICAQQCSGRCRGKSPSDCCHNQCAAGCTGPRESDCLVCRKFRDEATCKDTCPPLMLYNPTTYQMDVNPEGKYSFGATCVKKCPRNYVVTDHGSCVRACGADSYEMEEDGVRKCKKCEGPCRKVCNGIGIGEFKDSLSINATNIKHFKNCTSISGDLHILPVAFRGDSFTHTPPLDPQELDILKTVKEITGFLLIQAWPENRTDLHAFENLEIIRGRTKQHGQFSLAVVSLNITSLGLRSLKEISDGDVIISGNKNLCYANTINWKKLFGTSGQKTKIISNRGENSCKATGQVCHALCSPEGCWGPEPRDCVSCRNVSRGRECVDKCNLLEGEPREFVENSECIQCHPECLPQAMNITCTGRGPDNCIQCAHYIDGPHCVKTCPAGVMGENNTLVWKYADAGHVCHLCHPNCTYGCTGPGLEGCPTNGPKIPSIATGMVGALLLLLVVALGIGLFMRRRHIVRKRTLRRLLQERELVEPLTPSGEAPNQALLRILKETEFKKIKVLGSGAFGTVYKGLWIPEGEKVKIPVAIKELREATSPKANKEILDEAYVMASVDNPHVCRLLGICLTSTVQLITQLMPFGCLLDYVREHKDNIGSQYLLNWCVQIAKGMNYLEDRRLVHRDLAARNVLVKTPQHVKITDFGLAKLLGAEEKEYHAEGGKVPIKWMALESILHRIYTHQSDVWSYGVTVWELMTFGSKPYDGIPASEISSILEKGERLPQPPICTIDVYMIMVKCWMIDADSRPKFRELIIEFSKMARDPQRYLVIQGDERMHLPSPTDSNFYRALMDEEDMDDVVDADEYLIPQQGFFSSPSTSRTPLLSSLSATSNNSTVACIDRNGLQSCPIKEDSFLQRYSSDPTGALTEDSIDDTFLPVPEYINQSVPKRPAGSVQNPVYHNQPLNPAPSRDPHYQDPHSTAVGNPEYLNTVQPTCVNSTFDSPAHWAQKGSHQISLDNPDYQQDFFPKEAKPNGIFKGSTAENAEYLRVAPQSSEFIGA
# Sequence of Focal adhesion kinase 1 (Q05397 whole entry, the tested form may be a part): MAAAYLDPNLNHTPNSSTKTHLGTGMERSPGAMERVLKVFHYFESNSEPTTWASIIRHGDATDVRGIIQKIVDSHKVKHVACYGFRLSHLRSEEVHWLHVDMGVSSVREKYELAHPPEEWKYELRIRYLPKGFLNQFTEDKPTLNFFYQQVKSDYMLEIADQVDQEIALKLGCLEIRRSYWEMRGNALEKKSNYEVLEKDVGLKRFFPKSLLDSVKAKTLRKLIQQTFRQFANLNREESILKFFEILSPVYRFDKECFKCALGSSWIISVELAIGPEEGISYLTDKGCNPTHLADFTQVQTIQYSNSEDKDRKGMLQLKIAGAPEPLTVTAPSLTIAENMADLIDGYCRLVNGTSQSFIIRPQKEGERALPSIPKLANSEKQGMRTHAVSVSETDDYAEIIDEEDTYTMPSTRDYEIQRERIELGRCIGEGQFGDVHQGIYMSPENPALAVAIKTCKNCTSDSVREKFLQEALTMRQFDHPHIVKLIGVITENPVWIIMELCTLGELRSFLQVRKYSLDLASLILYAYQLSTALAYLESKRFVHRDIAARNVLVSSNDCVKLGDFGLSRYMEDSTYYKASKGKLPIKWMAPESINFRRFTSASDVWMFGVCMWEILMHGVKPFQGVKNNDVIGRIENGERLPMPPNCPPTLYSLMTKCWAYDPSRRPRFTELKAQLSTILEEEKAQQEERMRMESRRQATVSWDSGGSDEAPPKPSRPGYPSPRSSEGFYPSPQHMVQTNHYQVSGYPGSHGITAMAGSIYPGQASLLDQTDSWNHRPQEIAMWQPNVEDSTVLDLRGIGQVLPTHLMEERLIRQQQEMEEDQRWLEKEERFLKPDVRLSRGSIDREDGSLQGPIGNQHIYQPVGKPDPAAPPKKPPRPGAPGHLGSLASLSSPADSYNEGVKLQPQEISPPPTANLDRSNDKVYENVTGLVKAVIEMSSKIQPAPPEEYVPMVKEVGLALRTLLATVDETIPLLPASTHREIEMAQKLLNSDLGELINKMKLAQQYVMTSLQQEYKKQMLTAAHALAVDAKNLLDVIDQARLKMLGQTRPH
smiles,measurement,setting,value
CCOP(=O)(CCCOc1ccc(Nc2ncc([N+](=O)[O-])c(Nc3ccccc3C(=O)NC)n2)cc1)N1CCOCC1 (stereo unspecified),inhibition,[1],22%
same,viability at 10 µM,[2],7.7%
same,viability at 8 µM,[3],87.3%
same,viability at 4 µM,[4],58.4%
same,Activity,[5],0.4%
same,viability at 4 µM,[6],68%
same,Activity,[7],16.54%
same,Activity,[8],16.6%
same,Activity,[9],3.3%
same,viability at 8 µM,[10],29.5%
same,viability at 0.5 µM,[11],99.4%
same,viability at 5 µM,[12],40.1%
same,Activity,[13],22.11%
same,Activity,[14],16.3%
same,viability at 8 µM,[15],18.1%
same,viability at 0.5 µM,[16],94.4%
same,Activity,[17],38.6%
same,IC50,[18],4.65 nM
same,Activity,[19],37.82%
same,viability at 4 µM,[20],88.5%
same,Activity,[21],20.7%
